From PubChem BioAssay
EWS-Fli inh: EWS/Fli transcriptional activity inhibition | A673 NR0B1-luciferase reporter, viability-normalised | inhibition, % at 12.6 µM | 350,000 tested, 0.67% active | AID 651661;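 active = mean inhibition of at least 50% after viability correction, with every replicate also passing that limit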;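 also: firefly luciferase signal divided by Alamar Blue viability fluorescence both relative to DMSO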
FN deposition inh: fibronectin deposition inhibition. AH1F fibroblasts, Alexa488-fibronectin deposition fluorescence, overnight. inhibition, % at 12.6 µM. 350,000 tested, 0.086% active;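 active = mean inhibition across replicates of 30% or more, regardless of how many single replicates reach that level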;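 also: positive control wells lacked labelled fibronectin entirely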
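Schedule: 1 h cell adhesion before compound, then overnight fibronectin incubation; test system: AH1F fibroblast monolayer depositing Alexa488-labelled fibronectin into matrix; quantity: 10000 AH1F cells per well; probe or stimulus: fluorescent fibronectin at 24 nM final; signal: fluorescence, ex 485 nm, em 525 nm; evaluation: percent inhibition as loss of matrix-bound fibronectin fluorescence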
LMP1 NFkB inh: inhibitors of Epstein-Barr LMP1-induced NF-kappaB reporter. 350,000 tested, 0.69% active. LMP1-induced NF-kappaB luciferase reporter cells, luminescence. inhibition, % at 12.5 µM; in the data active = inhibition above about 41%;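 also: 0% = neutral control wells and 100% = reference inhibitor control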
PAX8 inh HTS: lowers PAX8-driven luciferase in RMG-I cells; RMG-I TPO-luciferase reporter, SteadyGlo, 24 h; inhibition, % at 12.6 µM; 360,000 tested, 1.2% active; AID 652154;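 active = mean replicate inhibition at least 60% with every replicate also reaching 60%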;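 also: luciferase light reporting Pax8 driven TPO promoter activity; plate controls were median of neutral control wells for no effect and mitoxantrone controls for full effect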
Shn3 3UTR inh: inhibitors of Schnurri-3 3'UTR reporter in osteoblasts | Clone20 osteoblast Shn3 3'UTR firefly luciferase, 24 h | inhibition, % at 12.5 µM | 360,000 tested, 0.52% active | AID 588674;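 active = mean inhibition of at least 75% with every replicate also reaching 75%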;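 also: 0% = median of neutral control wells and 100% = pilot-screen positive control compound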
aSyn 5UTR inh: 5' untranslated region of α-synuclein, MLPCN primary screen | alpha-synuclein 5'UTR reporter, inhibitor activity | inhibition, % (tested at 7.5 µM) | 300,000 tested, 0.82% active | AID 1813; in the data active = inhibition above about 60%;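 also: H4 neuroglioblastoma cells stably carrying SNCA 5'UTR luciferase fusion; 0% = DMSO wells and 100% = positive control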
Numbers without * were called inactive; . = no result given; ! = a repeat was not active. In the library only some 2.1% were active in any assay of this set; here they are far more common.

SMILES	EWS-Fli inh	FN deposition inh	LMP1 NFkB inh	PAX8 inh HTS	Shn3 3UTR inh	aSyn 5UTR inh
N#C[C@@H]1[C@H](c2ccc(C3=CCCC3)cc2)[C@@H](CO)N1C(=O)c1cccc(F)c1	20.8	-0.5	.	14.1	.	.
Cc1ccc(-c2ccc3c(c2)O[C@H](CN(C)Cc2ccncc2)[C@@H](C)CN([C@@H](C)CO)S3(=O)=O)cc1	71.6*	5.8	.	.	.	.
COc1cccc(S(=O)(=O)Nc2ccc3c(c2)C(=O)N(C)C[C@H](OC)[C@@H](C)CN(Cc2ccccc2F)[C@@H](C)CO3)c1	5.6	-6.5	.	65.0*	.	.
C[C@@]12C(C[C@H](O)[C@@]34C[C@@H](CCC13)[C@@H](CO)C4=O)[C@](C)(C(=O)O)CC[C@@H]2O (stereo partly specified)	13.5	-1.7	.	17.0	-10.4	.
CC=Cc1ccc2n(c1=O)C[C@H]1[C@H](CO)[C@@H](C(=O)NC3CCC3)N(C(=O)C3CCC3)[C@@H]21 (mixture of isomers)	-5.1	-9.2	.	.	.	.
Cc1cc(=O)oc2c3c(cc(OCC(=O)NCc4ccccc4)c12)OC(C)(C)CC3	3.7	.	-2.4	.	18.7	0.9
CN1C(=O)c2cc(NC(=O)c3cnccn3)ccc2OC[C@H]2O[C@H](CC(=O)O)CC[C@H]21	-6.6	-10.6	.	5.1	.	.
CS(=O)(=O)Nc1ccc2c(c1)[C@H]1C[C@H](CC(=O)NC3CCCCC3)O[C@@H](CO)[C@H]1O2	-0.9	0.5	.	0.2	.	.
C[C@@H]1CC=CC[C@H](c2ccc3c(c2)OCO3)NC(=O)[C@H](C)N(C)C(=O)c2ccccc2O1 (mixture of isomers)	.	3.3	.	.	.	.
O=C([C@H]1[C@H](CO)[C@H]2Cn3c(ccc(-c4ccncc4)c3=O)[C@H]2N1CCC(F)(F)F)N1CCOCC1	3.8	.	.	8.5	.	.
Clc1cccc(-c2nc3nc4ccccc4nc3n2Cc2ccccc2)c1	0.6	3.6	11.1	84.9*	22.7	29.5
CCOC(=O)Cc1csc(N/N=C/c2ccc(Cl)cc2)n1	26.5	-3.7	49.3*	-44.4	23.2	40.8
COc1cccc(NC(=O)N(C)C[C@@H]2OCc3ccccc3-c3ccccc3C(=O)N([C@@H](C)CO)C[C@@H]2C)c1	-1.2	4.2	.	-10.7	.	.
O=C1Nc2ccccc2C1=Nc1ccc(F)cc1	.	.	12.9	.	0.2	-2.6
O=C(Nc1ccc(C(F)(F)F)cc1)Nc1ccc2c(c1)[C@@H]1C[C@H](CC(=O)N3CCc4ccccc4C3)O[C@@H](CO)[C@@H]1O2	11.7	-8.5	.	-7.0	.	.
COCCCn1c(-c2ccc(S(=O)(=O)N3CCOCC3)cc2)csc1=Nc1ccccc1	.	-2.8	28.0	-2.1	91.2*	14.6
Nc1nc(Nc2cccc3ccccc23)nc(C2CCCC2=O)n1 (stereo unspecified)	.	-1.6	.	-6.9	.	-9.9
NNC(=O)c1nn(-c2ccc(Cl)cc2)cc1O	-9.5	0.8	8.1	71.8*	-22.8	42.0
COc1ccc(NC(=O)Nc2ccc3c(c2)CC(=O)N([C@@H](C)CO)C[C@H](C)[C@H](CN(C)S(=O)(=O)c2cccs2)O3)cc1	-10.6	-5.6	.	19.6	.	.
CCc1cnc(N2[C@H](C#N)[C@H](c3ccc(C#Cc4ccccc4F)cc3)[C@@H]2CO)s1	-22.1	11.0	.	-7.7	.	.
C[C@@H]1CCCCO[C@H](CN(C)Cc2ccc(C(F)(F)F)cc2)[C@@H](C)CN([C@@H](C)CO)C(=O)c2cc(NS(=O)(=O)c3cccs3)ccc2O1	9.6	.	.	89.2*	.	.
CCCNC(=O)Nc1ccc2c(c1)C(=O)N(C)C[C@H](OC)[C@@H](C)CN(Cc1ccncc1)[C@H](C)CO2	-2.7	-5.9	.	-21.9	.	.
COc1ccc(CCNC(=O)c2cc(C(=O)c3cc(Cl)ccc3O)cn(CCc3ccc(OC)cc3)c2=O)cc1	.	-2.5	-3.5	80.2*	20.9	7.5
C[C@@H]1CCCCO[C@H](CN(C)Cc2ccc(C(F)(F)F)cc2)[C@H](C)CN([C@H](C)CO)C(=O)c2cc(NC(=O)Nc3ccc(C(F)(F)F)cc3)ccc2O1	-12.5	-6.3	.	-9.1	.	.
C[C@H](CO)N1C[C@H](C)[C@@H](CN(C)C)Oc2cc(C#CC3(O)CCCC3)ccc2S1(=O)=O	0.6	2.3	.	.	.	.
SMILES	EWS-Fli inh	FN deposition inh	LMP1 NFkB inh	PAX8 inh HTS	Shn3 3UTR inh	aSyn 5UTR inh
Cc1ccc(S(=O)(=O)Nc2ccc3c(c2)C(=O)N([C@@H](C)CO)C[C@@H](C)[C@H](CN(C)C(=O)c2ccncc2)OCCCC[C@@H](C)O3)cc1	2.9	-6.3	.	-1.3	.	.
COc1ccc(NC(=O)NCCN2CCc3ccccc3C2)cc1	.	.	82.0*	.	-24.3	-2.2
C[C@@H]1CN([C@H](C)CO)C(=O)c2cc(NC(=O)Nc3cccc4ccccc34)ccc2O[C@@H](C)CCCCO[C@@H]1CN(C)S(=O)(=O)c1ccccc1	.	-8.9	.	.	.	.
CCCN1C[C@@H](C)[C@H](OC)CN(C)C(=O)c2cc(NC(=O)NC3CCCC3)ccc2OC[C@@H]1C	.	-1.7	.	.	.	.
CCOCCCNC(=O)CN1C(=O)/C(=C\c2ccc(C)cc2)Sc2ccccc21	-13.3	5.0	69.3*	-3.6	2.8	-5.2
CO[C@@H]1CN(C)C(=O)c2ccc(NC(=O)Nc3ccccc3F)cc2OC[C@@H](C)N(Cc2ccccc2F)C[C@H]1C	-4.4	-5.5	.	70.7*	.	.
CC(C)(C)OC(=O)COc1cccc(C(=O)CCN2CCOCC2)c1	-9.9	.	.	3.9	.	.
Cc1ccccc1CC(=O)NCc1cccnc1	7.3	-1.0	66.8*	-7.4	11.4	10.5
Nc1ccc[n+](CC(=O)c2ccccc2)c1	17.0	10.8	-1.6	-5.4	-10.6	4.5
CCCNC(=O)N1CC2(CCN(Cc3cccc(F)c3)CC2)c2c([nH]c3cc(OC)ccc23)[C@H]1CO	27.8	.	.	.	.	.
COc1ccc(CN(C)C[C@@H]2OCCCC[C@@H](C)Oc3ccc(NC(=O)Nc4ccc(F)cc4)cc3C(=O)N([C@H](C)CO)C[C@H]2C)cc1	8.1	.	.	72.9*	.	.
C[C@@H]1CN([C@H](C)CO)C(=O)c2cc(NC(=O)Nc3ccc(C(F)(F)F)cc3)ccc2O[C@@H](C)CCCCO[C@H]1CN(C)Cc1ccccc1	76.6*	0.2	.	112.8*	.	.
C[C@@H]1CN([C@@H](C)CO)C(=O)c2cc(NC(=O)c3ccccc3)ccc2O[C@@H](C)CCCCO[C@@H]1CN(C)Cc1ccc(C(F)(F)F)cc1	15.2	12.3	16.1	77.5*!	26.1	.
CCOc1ccccc1C1CC(=O)Nc2cc3c(cc21)OCO3 (stereo unspecified)	.	-18.0	5.9	.	31.2	66.1*
O=C(N/N=C\c1cc(Br)ccc1O)c1ccc(S(=O)(=O)N2CCCCC2)cc1	5.9	7.8	15.5	10.9	91.2*	109.7*
COc1cc(C(=O)NC2CCN(C)CC2)ccc1Nc1ncc2c(n1)N(C1CCCCC1)CCC(=O)N2C	75.8*	14.9	7.3	-212.4	51.6	.
Cc1ccc(S(=O)(=O)NCC[C@H]2CC[C@H](NC(=O)c3cnccn3)[C@@H](CO)O2)cc1	-2.6	.	.	33.4	.	.
Cc1ccc2nc(Cl)nc(-c3ccccc3)c2c1	8.1	3.6	4.5	26.4	0.9	14.7
C[C@@H]1CN([C@@H](C)CO)C(=O)c2cc(NC(=O)c3ccncc3)ccc2O[C@@H](C)CCCCO[C@@H]1CN(C)Cc1ccc(C(F)(F)F)cc1	17.8	4.4	.	22.6	.	.
O=c1c(Cl)c(Cl)cnn1Cc1nnc(-c2ccccc2Br)o1	46.3	39.3*	-106.6	97.8*	77.6	-66.1
Cc1cc2c(c(/C=C/C(=O)c3ccccc3)c1)OC1(C=C2)Oc2ccccc2C(=O)N1C (stereo unspecified)	43.2	-1.6	-40.5	10.6	93.0*	9.9
